eIF4H inh: inhibitors of RNA binding by human eIF4H; inhibition, % at 35 µM; eIF4H fluorescence polarization binding assay; 290,000 tested, 0.94% active; AID 2012;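 further: calls also rest on retests at 20 µM and on dose response follow-up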
MLLE-PAM2 inh: blocks PAM2 peptide binding to the PABP1 MLLE domain | P11940 | GST-MLLE / FITC-PAM2 fluorescence polarization | inhibition, % at 20 µM | 360,000 tested, 0.36% active | AID 588489; in the data active means inhibition above about 35%, passing the limit was not always enough
eIF4E-4G inh: eIF4E/eIF4G interaction inhibition in translation initiation | P63073+Q04637 | TR-FRET eIF4E-eIF4GI(517-606) binding, 2 h | inhibition, % at 21.7 µM | 220,000 tested, 0.37% active | AID 782;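 active means inhibition above about 30%, limit read from the data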
SUMO HTRF inh: inhibitors of human SUMOylation (UBC9); P63279; HTRF SUMOylation assay, SAE1/SAE2 + UBC9, in vitro; inhibition, % at 35 µM; 290,000 tested, 0.36% active; AID 2006; in the data active means inhibition above about 50%, passing the limit was not always enough; inconclusive means no clear call, values can overlap the other calls
core dimer inh: blocks dimerization of HCV core protein; 300,000 tested, 0.33% active; inhibition, % at 5 µM; TR-FRET GST/Flag-core106 dimerization, 1536-well; AID 1899;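 active means inhibition above the mean of all tested compounds plus 3 SD, set per screening campaign, cut at about 45% in these data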
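System – GST-tagged and Flag-tagged HCV core protein residues 1-106 · Repeats – one well for each compound · Technique – TR-FRET 671 and 617 nm emission · Doses – one concentration, 5 µM, in 0.5% DMSO · Times – 4 h, 22.5 °C incubation · Also added – Eu donor and XL665 acceptor anti-tag antibodies · Measure – percent inhibition of core106 dimerization signal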
PABP polyA inh: blocks human PABP binding to poly(A) RNA; P11940; fluorescence polarization; calls only at 35 µM; 290,000 tested, 1% active; AID 2014;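 further: calls also rest on retests at 20 µM and on dose response follow-up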
Numbers stand for hits; 0 = inactive; ? = inconclusive; - = no result shown; + = active, no number; [ ] = dose if it differs, or a comment. Most compounds without a hit are left out; they make up all but 1.8% or so of the library. Unless noted, how the calls were made is not given here.

SMILES | eIF4H inh | MLLE-PAM2 inh | eIF4E-4G inh | SUMO HTRF inh | core dimer inh | PABP polyA inh
Cc1cc(NCCCN2CCOCC2)n2c(nc3ccccc32)c1C#N | 79.5 | 0 | 0 | 0 | 0 | +
COc1ccc(NC(=S)NC(=O)c2csnn2)cc1 | 0 | 0 | 0 | 0 | 0 | 0
NS(=O)(=O)c1ccc(-c2ccc(/C=N/Nc3ccc(C(=O)O)cc3)o2)cc1 | 56 | 0 | 0 | 0 | 0 | 0
Cc1ccc(OCC(=O)NC(=S)Nc2cccc(NC(=O)c3ccccc3)c2)cc1 | 0 | 38 | 0 | 0 | 0 | 0
CCN(CC)CCCNc1cc(C(F)(F)F)c(C#N)c2nc3ccccc3n12 | 0 | 0 | - | 0 | 0 | +
COC(=O)c1c(NC(=O)C2C3CCC(O3)C2C(=O)O)sc2c1CCCCCC2 (stereo not drawn) | 0 | 0 | 0 | 0 | 0 | 0
C=CCn1c(-c2cccc(OC)c2)n[nH]c1=S | 2.5 | 0 | 0 | 0 | 0 | +
CNC(=S)N/N=C/c1ccc(-c2ccc(C(=O)O)cc2)o1 | 54 | 0 | 0 | 0 | 0 | +
CCCC(=O)OCC(=O)Nc1ccc2[nH]c(=O)[nH]c2c1 | 0 | 0 | 0 | 0 | 0 | 0
O=C(NC(=S)Nc1ccc(NC(=O)c2ccco2)cc1)c1ccccc1 | 0 | 0 | 0 | 0 | 0 | 0
CCSc1nc(=S)n(-c2ccccc2)c(C)c1C(C)=O | 0 | 43.3 | 0 | 0 | 0 | 0
Cc1ccc(-c2nc(CN(C)Cc3ccc4nccnc4c3)c(C)o2)s1 | 0 | 0 | 0 | 0 | 0 | 0
C=CCn1c(-c2ccco2)n[nH]c1=S | 0 | 0 | 67 | 0 | 0 | 0
Cc1csc(NC(=O)CCc2nc3ccccc3s2)n1 | 0 | 0 | 0 | 0 | 55 | 0
COc1ccc(NS(=O)(=O)c2ccc(NC(=S)NCC3CCCO3)cc2)cc1 (stereo not drawn) | 0 | 0 | - | 0 | 0 | 0
Cc1ccc(-c2[nH]ncc2/C=N/n2c(COc3ccccc3)nc3ccccc3c2=O)cc1 | 0 | 0 | 0 | 0 | 0 | 0
CCC(C)(C)NC(=O)c1ccc2c(c1)N(CC(=O)NC1CCCC1)C(=O)C(C)(C)O2 | 0 | 0 | - | 0 | 0 | 0
COc1ccc(-c2nn(-c3ccccc3)cc2/C=C2/SC(=S)N(CCC(=O)O)C2=O)cc1 | 0 | 0 | - | 0 | 0 | 0
COc1cc(C(=O)NC(=S)Nc2ccc(NC(=O)c3ccco3)cc2)cc(OC)c1OC | 0 | 36 | 0 | 0 | 0 | 0
CCn1c(C)c(C(C)=O)c(N2CCN(C(c3ccccc3)c3ccccc3)CC2)nc1=S | 0 | 0 | 0 | 0 | 0 | 0
O=C(O)c1cccc(NC(=S)NC(=O)c2ccncc2)c1 | 0 | 44 | 0 | 0 | 0 | 0
CCCCCC(=O)Nc1cccc(C2=NOC3(C2)C[C@H](C(N)=O)N(C(=O)CC#N)C3)c1 (stereo partly drawn) | 0 | - | 0 | 0 | - | +
C[C@H](CO)N1C[C@H](C)[C@@H](CN(C)C(=O)Nc2ccc3c(c2)OCO3)Oc2ccc(NC(=O)CCC(F)(F)F)cc2C1=O | - | 0 | - | - | - | -
Cc1ccc(-n2cc(C(=O)c3ccc(F)cc3)nn2)cc1Cl | 0 | 0 | 0 | 0 | 70 | 0
Cc1cc(C)n(CCc2nc(-c3ccco3)cs2)n1 | 51.3 | 0 | 0 | 0 | 0 | +
SMILES | eIF4H inh | MLLE-PAM2 inh | eIF4E-4G inh | SUMO HTRF inh | core dimer inh | PABP polyA inh
O=C(O)CN(c1ccccc1)C1SC(=O)NC1=O (stereo not drawn) | 0 | 0 | 0 | 0 | 0 | 0
COC(=O)c1c(NC(=O)C2C3CCC(C3)C2C(=O)O)sc2c1CCCCC2 (stereo not drawn) | 0 | 41.4 | 0 | 0 | 0 | 0
O=C1c2ccccc2C(=O)N1CC1=CCS(=O)(=O)C1 | 0 | 39 | 0 | 0 | 0 | 0
CCSc1ncnc2c1sc1nc(-c3ccco3)c3c(c12)CC(C)(C)OC3 | 0 | - | 0 | 0 | 65 | 0
NC(=O)c1sc2nc(-c3cccnc3)ccc2c1N | 0 | 0 | 0 | 0 | 0 | 0
CCn1c(-c2ccco2)n[nH]c1=S | 0 | 0 | 0 | 0 | 0 | 0
CC(NC(=O)CSc1nnc(CC(=O)Nc2ccc(Cl)c(Cl)c2)n1C)c1ccccc1 (stereo not drawn) | 0 | 0 | 43[fluorescence artefact?] | 0 | 0 | 0
Cc1cc(C)n(-c2ccc(C(=O)NCC(c3ccco3)N3CCCC3)cc2)n1 (stereo not drawn) | - | 0 | - | - | - | -
Cc1nn(CCc2nc(-c3ccco3)cs2)c2[nH]c(=O)cc(C(F)(F)F)c12 | 45.4 | 0 | 0 | 0 | 0 | +
COCCCn1cnc2c(c1=O)c1nc3ccccc3nc1n2-c1ccc(C)cc1 | 0 | 0 | 0 | 0 | 0 | 0
COc1ccc(C(C)=O)cc1CSc1nc2cc(Cl)ccc2o1 | 65.2 | 0 | 0 | 0 | 0 | +
Cc1cc(C)c2sc(NC(=O)c3ccc(N4C(=O)CCC4=O)cc3)nc2c1 | 0 | 0 | 0 | 0 | 0 | 0
Cc1cc(C)cc(-n2c3nc4ccccc4nc3c3c(=O)n(Cc4ccco4)cnc32)c1 | 0 | 0 | 0 | 0 | 60 | 0
COc1ccc(NC(=O)Nc2ccc(OCc3ccccc3)cc2)cn1 | ? | 66 | - | 0 | - | ?
CCCC1NC(=O)c2cccnc2-n2c1nc1ccc(OC)cc1c2=O (stereo not drawn) | - | 0 | - | - | - | -
O=C(N/N=C/c1ccco1)c1cc(-c2ccc(Br)s2)[nH]n1 | 0 | 0 | 0 | 0 | 0 | 0
CCOC(=O)/C(C#N)=C/c1ccc(N2CCN(C)CC2)cc1 | + | 0 | 0 | 0 | 0 | 0
CN(C(=O)COC(=O)c1ccc2ccccc2n1)C1CCCCC1 | - | 0 | - | - | - | -
O=C(CCN1C(=O)C2C3C=CC(C3)C2C1=O)Nc1ccccn1 (stereo not drawn) | 0 | 0 | 47 | 0 | 0 | 0
CNC(=S)Nc1sc2c(c1C(=O)OC)CCC2 | ? | 0 | 0 | 0 | 0 | +
CCCCCC(=O)Nc1cccc(C2=NOC3(C2)C[C@H](C(N)=O)N(C(=O)c2ccccc2)C3)c1 (stereo partly drawn) | 0 | 0 | 0 | 0 | 0 | 0
COc1ccc([C@H]2N[C@]3(CCCN(Cc4ccc(F)cc4)C3=O)[C@H]3C(=O)N(C)C(=O)[C@@H]23)cc1 | - | 0 | - | - | - | -
COc1ccc(Cl)cc1NC(=O)CN(C)C(=O)c1cc2ccccc2cc1O | - | 0 | - | - | 0 | -
CNc1ccccc1 | - | 0 | - | - | - | -
O=C(c1ccc(C#CC2(O)CCCCC2)cc1)N1CCN(C(c2ccccc2)c2ccccc2)CC1 | 0 | 0 | 0 | 0 | 53 | 0
O=C(c1ccc(-n2cccn2)cc1)N1CCc2c([nH]c3ccccc23)C1c1ccccn1 (stereo not drawn) | 0 | 0 | 0 | 0 | 0 | 0
CN1CCN(c2nc3nonc3nc2N2CCN(C)CC2)CC1 | 80.2 | 0 | 0 | 0 | 0 | +
